Bioassay records as filed in PubChem BioAssay.
This excerpt belongs to a sample that is enriched for hits.
NOD2-RIPK2 inh: inhibitors of human NOD2-RIPK2 interaction; 360,000 tested, 0.38% active; inhibition, % at 4.98 µM; CHO BLA complementation NOD2-RIPK2, CCF4 ratio; AID 624267; O43353; in the data active means inhibition above about 21%;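 further: 0% = vehicle only and 100% = reference blocker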
CHOP UPR activ: activators of apoptotic arm of unfolded protein response (CHOP) | AID 449763 | activation, % at 10 µM | CHO-CHOP luciferase reporter, UPR activation, luminescence; percent of tunicamycin response over DMSO baseline | 330,000 tested, 0.34% active;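 active means at 10 µM dose, activation of 40% or more, normalized to positive control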;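 further: 100% = tunicamycin at 10 µg/mL and 0% = DMSO alone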
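Test system: CHO-CHOP cells, stable luciferase reporter of PERK-eIF2a-CHOP signalling | Quantity: 500 CHO-CHOP cells per well | Buffer or medium: F12 plus 10% serum | Compound dosing: 10 µM single point, 0.5% DMSO | Schedule: 6 h compound treatment, 37 °C | Signal: Luciferase luminescence | Control set: Tunicamycin high control, DMSO low control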
XBP1 UPR activ: activators of adaptive arm of unfolded protein response (XBP1); CHO-XBP1 luciferase reporter, IRE1-XBP1 UPR activation, luminescence; percent of tunicamycin response, DMSO as zero; activation, % at 20 µM; 330,000 tested, 0.33% active; AID 463104;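 active means versus positive control, 20 µM dose yields 30% or more activation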;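 further: 100% = tunicamycin at 10 µg/mL and 0% = DMSO only wells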
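Assay system: CHO-XBP1 luciferase reporter cells; Schedule: 6 h treatment, 37 °C; Detection: glow luminescence from Steady-Glo reagent; Benchmarks: high control tunicamycin 10 µg/mL final, low control DMSO vehicle only.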
TLR9-MyD88 block: inhibitors of human TLR9-MyD88 binding; 340,000 tested, 0.21% active; CHO BLA complementation TLR9-MyD88, CCF4 FRET ratio; inhibition, % at 4.98 µM;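 active means inhibition above the mean over all tested compounds plus 3 SD, cut at about 21% in these data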;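 further: 0% = DMSO only wells and 100% = clavulanate BLA inhibitor control wells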
CHOP inh: inhibitors of CHOP induction in ER stress response; inhibition, % at 10 µM; AID 2732; CHO-K1 CHOP-promoter luciferase, tunicamycin-induced, 15-18 h; 220,000 tested, 3.8% active;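 active means compounds that reduced the stress-induced luciferase reporter signal by more than about 70% of percent inhibition, limit read from the data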;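 further: 0% = tunicamycin plus vehicle and 100% = wells without tunicamycin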
TLR4-MyD88 BLA: TLR4-MyD88 interaction inhibition in cells | inhibition, % at 8.4 µM | O00206+Q99836 | 200,000 tested, 0.18% active | AID 861 | HeLa CL3-4 TLR4/MyD88 BLA complementation, FRET ratio; in the data active means inhibition above about 25%;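 further: 0% = vehicle and 100% = reference inhibitor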
Starred values were filed as active, the others as inactive; . = no result shown; ! = a repeat was not active.

SMILES	NOD2-RIPK2 inh	CHOP UPR activ	XBP1 UPR activ	TLR9-MyD88 block	CHOP inh	TLR4-MyD88 BLA
O=c1oc2ccccc2cc1-c1nc2c(s1)CCCC2	3	-4	-3	0	96*	-17
CCSc1nnc(NC(=O)c2cc(C)oc2C)s1	-22	4	2	-5	78*	-16
Cc1c(NC(=O)c2ccc3c(c2)OCO3)cccc1-c1nc2ccccc2o1	-7	1	-2	3	-8	6
N#C/C(=C(/O)COC(=O)CSc1ccc(Cl)cc1)c1nc2ccccc2[nH]1	-1	-1	-3	2	82*	1
Cc1ccc2nc(NC(=O)CSCC(=O)OCC(=O)c3ccccc3)sc2c1	-8	.	.	-3	71*	-8
CCOC(=O)Cn1c(=NC(=O)c2ccc([N+](=O)[O-])s2)sc2ccccc21	-5	0	-1	-5	81*	-14
OC(CN1CCN(C(c2ccccc2)c2ccccc2)CC1)c1ccccc1 (stereo not drawn)	8	0	-5	4	.	.
COc1ccc2c(c1)-c1c(sn(-c3ccc(OC)c(OC)c3)c1=S)C(C)(C)N2	4	3	3	-3	80*	-6
Cc1ccc(CNC(=O)CSc2nc(N3CCCCC3)nc(N3CCCCC3)n2)cc1	-12	1	-4	-12	71*	-6
O=C(CN1C(=O)/C(=C\c2ccco2)SC1=S)Nc1ccc(O)cc1C(=O)O	2	1	-3	8	.	.
Cc1c(C(=O)NCc2cccnc2)oc2ccc(S(=O)(=O)N3CCC4(CC3)OCCO4)cc12	4	2	-2	0	2	-2
CC(C)(CO)NC(=O)C(Cc1ccccc1)N1C(=O)c2ccccc2C1=O (stereo not drawn)	-5	-1	-2	-5	.	.
CCCc1cc(=O)[nH]c(Nc2cc(OC)ccc2OC)n1	-3	-1	-1	-10	74*	2
Cc1ccccc1/C=C/C1=NCCN1	-12	1	-4	-4	99*	.
CCCC(=O)NC(c1ccc(OC)cc1)c1ccc2cccnc2c1O (stereo not drawn)	-9	3	4	-1	82*	3
CN=c1scc(C)n1/N=C/c1ccc(O)cc1	3	3	1	2	-14	0
COc1ccc(-c2cccc(NC(=O)c3ccc4c(c3)OCO4)c2)nn1	0	-1	-4	2	.	.
Cc1ccc(C(C)C)c(OCc2nc(-c3nonc3N)no2)c1	-3	4	3	-6	95*	-6
CC(C)[C@H](NC(=O)c1ccccc1)C(=O)OCC(=O)/C=C1/N(C)c2ccccc2C1(C)C	-3	0	0	-6	70*	8
Cc1ccc(Cn2ncc3c(N4CCN(Cc5ccc(Cl)cc5)CC4)ncnc32)cc1	0	-1	-4	-6	79*	6
NC(=O)CSc1nnc(COc2ccccc2)n1C1CCCCC1	-2	.	.	-12	.	-10
CCOc1ccc(CCNC(=O)C2CCC(=O)N2C2CCCCC2)cc1OCC (stereo not drawn)	-2	-2	-1	7	50	-11
O=C(Nc1cnn(Cc2ccc(F)cc2)c1)c1noc2c1CCCC2	-5	5	4	6	-1	-3
NNC(=O)c1ccc(COc2ccc3ccccc3c2)cc1	-10	2	-2	5	85*	.
COC(=O)c1ccc(NC(=S)N2CCN(Cc3cccc(C)c3)CC2)cc1	1	-2	1	2	89*	-2
SMILES	NOD2-RIPK2 inh	CHOP UPR activ	XBP1 UPR activ	TLR9-MyD88 block	CHOP inh	TLR4-MyD88 BLA
CCOC(=O)C(=NCCCN1CCOCC1)NNc1cccc(C(F)(F)F)c1	2	-1	-1	-6	4	0
CCCOc1ccc(CNC(=S)N/N=C/c2ccc([N+](=O)[O-])cc2)cc1	-4	1	3	-11	-7	-2
OC(COc1cccc2ccccc12)CN1CCN(c2cccc(Cl)c2)CC1 (stereo not drawn)	-5	0	-2	2	71*	.
CC(C)NC(=S)N/N=C/c1ccc(C(C)(C)C)cc1	-1	2	1	-4	91*	-3
CCc1nc2ccc(C(=O)N3CCCC(C(N)=O)C3)cn2c1N(C)Cc1ccc(OC)cc1 (stereo not drawn)	-9	.	.	.	.	.
COCc1cc(C)nc(NC2CCCCC2)c1C#N	-14	-2	0	1	82*	3
O=C(Nc1cccc(S(=O)(=O)N2CCOCC2)c1)c1cn(-c2ccccc2)nc1-c1ccc(F)cc1	-5	8	-1	-3	72*	-2
CSc1ccc(CCNC(=O)CCc2nnc3ccc(N4CCC5(CC4)OCCO5)nn23)cc1	-4	0	-4	8	.	.
CCOc1ccc(Oc2nc(N(CC)CC)nc(N3CCOCC3)n2)nn1	-1	-3	0	-2	-4	7
Cc1cc(C(=O)Nc2sc(C)c(C)c2C#N)c(C)o1	0	0	2	3	75*	-6
Cc1cccc(C)c1N(CC(O)Cn1c2ccccc2c2ccccc21)S(C)(=O)=O (stereo not drawn)	2	3	3	1	43	-11
Cc1cc(C)cc(C(O)c2ncc(-c3cccc(C(F)(F)F)c3)[nH]2)c1 (stereo not drawn)	-4	.	.	.	.	.
COC(=O)C(Cc1ccccc1)NC(=O)COc1ccc(C(C)(C)C)cc1 (stereo not drawn)	11	-2	0	3	93*	-6
CCOC(=O)N1CCN(CC(O)COc2cc(C)cc(C)c2)CC1 (stereo not drawn)	-4	3	0	-5	.	.
COc1ccc(-c2cc(C(=O)NCc3ccco3)c3ccccc3n2)cc1	6	0	-2	3	.	.
CC(C)(C)c1ccc(OCC(=O)N2CCN(c3ncccn3)CC2)cc1	0	2	-3	7	.	.
Cc1ccc(N2CCN(c3ccc(C)cc3)C2c2ccncc2)cc1	7	-1	-3	3	77*	-28
O=C1Nc2ccc(Cl)cc2[C@@](C#CC2CC2)(C(F)(F)F)O1	.	0	-5	.	102*	.
O=C1N/C(=N/N=C/c2ccc(O)cc2)SC1Cc1ccccc1 (stereo not drawn)	-16	0	1	-9	18	.
CCS(=O)(=O)N1CCC(C(=O)Nc2cccc(C(C)=O)c2)CC1	-1	2	0	-3	73*	-13
CSc1ccccc1NC(=O)Nc1cccc(Cl)c1Cl	-7	2	10	-2	88*	1
Cn1c(NCc2cccnc2)nc2cc(-c3cccc(C(F)(F)F)c3)sc2c1=O	1	.	.	.	.	.
CCOc1cc(Br)c(Br)c(C=Nc2ccc(NC(C)=O)cc2)c1O	9	1	-3	10	87*	-5
COc1ccc(-c2nc(SC)n(C(=O)c3ccco3)n2)cc1	-4	5	-1	8	72*	6
Cc1c(N(C(=O)c2ccccn2)C2(C(=O)NC3CCCC3)CCCCC2)c(=O)n(-c2ccccc2)n1C	3	1	-1	-4	0	10
Cc1cc2cc(CNC(=O)Nc3cccc(Cl)c3)ccc2n1C	2	0	-2	10	17	-1
